Reference: ChEMBL document CHEMBL3352009, “Glucopyranosylidene-spiro-iminothiazolidinone, a new bicyclic ring system: synthesis, derivatization, and evaluation for inhibition of glycogen phosphorylase by enzyme kinetic and crystallographic methods” (Bioorg Med Chem, 2014)
Active and inactive are the calls of the source. The rule behind the calls is not given here.

Key:
[1] = target: T1, Glycogen phosphorylase, muscle form (Oryctolagus cuniculus) (UniProt P00489); test: Inhibition of rabbit muscle glycogen phosphorylase b at pH 6.8 assessed as inorganic phosphate release at 1 mM
T1 sequence (whole entry): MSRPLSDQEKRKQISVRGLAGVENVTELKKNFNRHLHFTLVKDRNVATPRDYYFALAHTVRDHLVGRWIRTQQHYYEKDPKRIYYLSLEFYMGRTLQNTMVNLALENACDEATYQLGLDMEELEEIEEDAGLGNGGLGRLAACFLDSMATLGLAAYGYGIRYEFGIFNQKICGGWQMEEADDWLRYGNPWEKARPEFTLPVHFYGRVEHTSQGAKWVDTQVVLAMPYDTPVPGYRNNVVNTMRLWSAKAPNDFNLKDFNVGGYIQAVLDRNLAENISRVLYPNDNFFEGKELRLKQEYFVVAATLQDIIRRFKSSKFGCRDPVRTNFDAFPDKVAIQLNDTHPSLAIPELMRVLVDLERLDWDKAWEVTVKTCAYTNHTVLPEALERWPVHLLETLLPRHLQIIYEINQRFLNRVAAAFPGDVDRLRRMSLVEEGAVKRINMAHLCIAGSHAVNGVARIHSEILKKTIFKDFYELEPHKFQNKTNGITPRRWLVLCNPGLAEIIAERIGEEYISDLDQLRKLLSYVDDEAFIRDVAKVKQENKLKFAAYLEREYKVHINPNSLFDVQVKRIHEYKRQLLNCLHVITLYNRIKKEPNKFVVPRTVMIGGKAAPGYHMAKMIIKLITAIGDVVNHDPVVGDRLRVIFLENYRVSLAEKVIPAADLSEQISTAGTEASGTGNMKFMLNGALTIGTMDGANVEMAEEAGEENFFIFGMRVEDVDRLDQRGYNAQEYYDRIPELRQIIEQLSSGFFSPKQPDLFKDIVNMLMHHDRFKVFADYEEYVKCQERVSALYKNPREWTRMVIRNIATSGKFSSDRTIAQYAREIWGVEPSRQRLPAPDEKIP

[2] = target: T2, Glycogen phosphorylase, muscle form (Oryctolagus cuniculus, UniProt P00489); test: Inhibition of rabbit muscle glycogen phosphorylase b at pH 6.8 assessed as inorganic phosphate release
T2 sequence (P00489 whole entry): T1 sequence (whole entry)
Procedure, shortened: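 Rabbit muscle glycogen phosphorylase b; activity followed by inorganic phosphate release at pH 6.8. Inhibition constants reported as Ki, with part of the values derived from IC50 via the Cheng-Prusoff relation Ki = IC50/(1 + [S]/Km).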

Row | SMILES | inhibition [1] | Ki [2]
1 | O=C(/N=C1/NC(=O)[C@]2(O[C@H](CO)[C@@H](O)[C@H](O)[C@H]2O)S1)c1ccc2ccccc2c1 |  | 10 µM
2 | O=C1N/C(=N/S(=O)(=O)c2cccc3ccccc23)S[C@@]12O[C@H](CO)[C@@H](O)[C@H](O)[C@H]2O |  | 29 µM
3 | O=C(/N=C1/NC(=O)[C@]2(O[C@H](CO)[C@@H](O)[C@H](O)[C@H]2O)S1)c1cccc2ccccc12 |  | 15 µM
4 | O=C(/N=C1/NC(=O)[C@]2(O[C@H](CO)[C@@H](O)[C@H](O)[C@H]2O)S1)c1ccccc1 |  | 9 µM
5 | Cc1ccc(S(=O)(=O)/N=C2/NC(=O)[C@]3(O[C@H](CO)[C@@H](O)[C@H](O)[C@H]3O)S2)cc1 |  | 63 µM
6 | Cc1ccc(C(=O)/N=C2/NC(=O)[C@]3(O[C@H](CO)[C@@H](O)[C@H](O)[C@H]3O)S2)cc1 |  | 35 µM

Next, values leading:

Row | inhibition [1] | Ki [2] | SMILES
7 | 48% |  | O=C1N2CCN=C2S[C@@]12O[C@H](CO)[C@@H](O)[C@H](O)[C@H]2O
8 |  | 153 µM | O=C1N/C(=N/S(=O)(=O)c2ccc3ccccc3c2)S[C@@]12O[C@H](CO)[C@@H](O)[C@H](O)[C@H]2O
9 |  | 24 µM | N=C1NC(=O)[C@]2(O[C@H](CO)[C@@H](O)[C@H](O)[C@H]2O)S1
10 |  | 143 µM | O=C1N/C(=N/S(=O)(=O)c2ccccc2)S[C@@]12O[C@H](CO)[C@@H](O)[C@H](O)[C@H]2O
11 |  | 137 µM | CC(C)(C)C(=O)/N=C1/NC(=O)[C@]2(O[C@H](CO)[C@@H](O)[C@H](O)[C@H]2O)S1
12 | inactive |  | O=C1N2CCCN=C2S[C@@]12O[C@H](CO)[C@@H](O)[C@H](O)[C@H]2O
